From ChEMBL document CHEMBL5678817, “FTBMT, a Novel and Selective GPR52 Agonist, Demonstrates Antipsychotic-Like and Procognitive Effects in Rodents, Revealing a Potential Therapeutic Agent for Schizophrenia” (J Pharmacol Exp Ther, 2017)
The source made the active and inactive calls. The rule behind the calls is not given here.

Tests used:
Rattus norvegicus = assay: Effect on prolactin level in Wistar rat at 1 mg/kg, po […] by immunoassay; format: functional, organism-based
In short: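 Male Wistar rats (7 weeks) dosed orally (haloperidol 1 mg/kg among arms) or vehicle. Trunk blood taken into EDTA 1 h later and centrifuged 1600 g, 20 min, 4 °C. Plasma prolactin measured by rat prolactin enzyme immunoassay; n = 4.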

Mus musculus = assay: Antipsychotic activity in methamphetamine-induced hyperactivity in ICR mouse assessed as minimum effective dose administered orally; format: functional; conditions: route po, read-out: MED

SMILES: O=C(CCCN1CCC(O)(c2ccc(Cl)cc2)CC1)c1ccc(F)cc1
- Activity (Rattus norvegicus): Active

SMILES: Cc1cc2c(s1)Nc1ccccc1N=C2N1CCN(C)CC1 [OLANZAPINE]
- minimal effective dose (Mus musculus): 1 mg/kg
